In publication PMC3914721 (Biochemistry, 2013):
“And” between values parts separate entries of the source, which are not always exact repeats. Equal entries are not always repeated. Where two headings read alike, the source gives them in different places.

What was measured:
[1] = test system: pre-constricted aortic rings; details: read-out: EC50 to stimulate sGC in pre-constricted aortic rings; cited from earlier work
Ms sGC-NT21-CO = Ms sGC-NT21-CO (Manduca sexta, UniProt O77106); assay: Soret band shift titration of CO-saturated protein; type: binding
Ms sGC-NT13 [2] = biological target: T1, Ms sGC-NT13 (Manduca sexta, UniProt O77106); assay: CO titration monitoring the CO-bound Soret band; type: binding; details: for Kd^CO/Kd^CO′ cooperativity factor: ratio of CO dissociation constants without and with compound
Outline: (§1)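 CO titrations were run at room temperature in 50 mM potassium phosphate pH 7.4, 100 mM KCl, 5% glycerol, at several YC-1 concentrations (0–50 μM). NT21 used a 10 cm cuvette with 0.1 μM protein; NT13 used a 1 cm cuvette with 1 μM protein. A four-state cooperative model was globally fit to normalized absorbance changes at 423 and 433 nm, giving Ka^CO, Ka^YC-1 and Kint. Kd^CO′ is the inverse of Ka^CO·Kint.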

Ms sGC-NT13-CO = Ms sGC-NT13-CO (Manduca sexta, UniProt O77106); assay: Soret band shift titration of CO-saturated protein; type: binding
Ms sGC-NT13 [3] = biological target: T1, Ms sGC-NT13; type: binding
Ms sGC-NT = Ms sGC-NT (Manduca sexta, UniProt O77106); assay: Stimulator binding to Ms sGC-NT constructs, summary over constructs and methods; details: for Effect of α1 H-NOX removal on stimulator binding (Ms sGC-NT21 vs Ms sGC-NT13): unliganded proteins
Ms sGC-NT21 [4] = biological target: T2, Ms sGC-NT21 (Manduca sexta, UniProt O77106); type: binding; details: for Kint (CO) cooperativity factor: from global fitting
Ms sGC-NT21 [5] = biological target: T2, Ms sGC-NT21; assay: CO titration monitoring the CO-bound Soret band; type: binding; details: for Kd^CO/Kd^CO′ cooperativity factor: ratio of CO dissociation constants without and with compound
Outline: as §1

Bt sGC (full length) [6] = details: read-out: Kd^CO, no stimulator, cited from earlier work
Hs sGC (full length) = details: read-out: Kd^CO; no stimulator; ref 77; cited from earlier work
Bt sGC β1(1–359) = biological target: T3, Bt sGC β1(1–359) (Bos taurus, UniProt P16068); assay: CO titration monitoring the CO-bound Soret band; type: binding, Bos taurus (bovine); details: read-out: Kd^CO; no stimulator; 1 μM protein
T3 sequence (P16068 1-359): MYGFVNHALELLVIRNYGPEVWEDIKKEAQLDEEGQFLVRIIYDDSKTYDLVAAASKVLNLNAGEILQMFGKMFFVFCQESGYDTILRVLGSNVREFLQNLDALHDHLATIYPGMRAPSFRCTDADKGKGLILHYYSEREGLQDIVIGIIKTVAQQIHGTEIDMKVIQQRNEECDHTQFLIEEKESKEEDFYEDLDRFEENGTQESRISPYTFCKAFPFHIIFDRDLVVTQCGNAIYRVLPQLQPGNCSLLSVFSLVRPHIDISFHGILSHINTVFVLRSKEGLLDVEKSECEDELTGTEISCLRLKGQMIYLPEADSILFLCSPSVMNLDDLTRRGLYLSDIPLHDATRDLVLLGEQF
Outline: (§2)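 CO from a saturated solution was added by gas-tight syringe to protein in septum-capped 1 or 10 cm cuvettes. The appearance of the CO-bound Soret absorption band was followed, and data were fit to a single-site saturation ligand-binding model.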

[7] = biological target: heterodimeric sGC proteins; assay: CO binding to heterodimeric sGC proteins, summary over constructs; set-up: species or system Manduca sexta; details: read-out: Kd^CO, range over heterodimeric proteins; absence of YC-1
Outline: as §2

Ms sGC-NT19 = details: read-out: Kd^CO; no stimulator; ref 43; cited from earlier work
Ms sGC-NT2 = details: read-out: Kd^CO, no stimulator, cited from earlier work
Ms sGC β1(1–380) = biological target: T4, Ms sGC β1(1–380) (Manduca sexta, UniProt O77106); assay: CO titration monitoring the CO-bound Soret band; type: binding; details: for Kd: read-out: Kd^CO
T4 sequence (O77106 1-380): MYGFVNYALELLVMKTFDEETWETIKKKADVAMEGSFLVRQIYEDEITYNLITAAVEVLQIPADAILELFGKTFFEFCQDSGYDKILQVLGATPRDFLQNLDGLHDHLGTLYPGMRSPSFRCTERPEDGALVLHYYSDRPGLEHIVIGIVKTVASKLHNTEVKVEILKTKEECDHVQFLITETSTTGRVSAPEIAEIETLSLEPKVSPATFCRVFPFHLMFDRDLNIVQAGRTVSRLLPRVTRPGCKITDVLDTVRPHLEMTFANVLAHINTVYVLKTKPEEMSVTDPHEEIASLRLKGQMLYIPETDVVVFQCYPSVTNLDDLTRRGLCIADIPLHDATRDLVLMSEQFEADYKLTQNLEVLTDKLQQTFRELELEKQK
Outline: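 Ms β1(1–380) was expressed in E. coli Rosetta pLysS with 25 μM δ-aminolevulinic acid. It was purified by anion exchange, Ni-NTA (EDTA elution) and S200 gel filtration, where it ran as a monomer, then prepared in Ar-purged buffer with excess dithionite. CO from a saturated solution was titrated into a septum-capped 10 cm cuvette, the CO-bound Soret band was followed, and data were fit to a single-site saturation model.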

Bt sGC β1(1–197) = biological target: T5, Bt sGC β1(1–197) (Bos taurus, UniProt P16068); assay: CO titration monitoring the CO-bound Soret band; type: binding, Bos taurus (bovine)
T5 sequence (P16068 1-197): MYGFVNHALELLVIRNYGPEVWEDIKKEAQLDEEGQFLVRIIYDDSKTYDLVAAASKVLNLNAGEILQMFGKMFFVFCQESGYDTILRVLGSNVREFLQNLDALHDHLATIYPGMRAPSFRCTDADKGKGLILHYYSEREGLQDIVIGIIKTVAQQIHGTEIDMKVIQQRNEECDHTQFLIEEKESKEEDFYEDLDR
Outline: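 Bovine β1 H-NOX construct was expressed in E. coli BL21(DE3)pRIPL with δ-aminolevulinic acid and ferric citrate. It was purified by Q-FF, S75 and second Q-FF chromatography and prepared in Ar-purged buffer with excess dithionite. CO from a saturated solution was titrated by gas-tight syringe into the septum-capped cuvette while the CO-bound Soret band was followed. Data were fit to a single-site saturation model.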

Ms sGC α1 PAS = biological target: T6, Ms sGC α1 PAS (Manduca sexta, UniProt O77105); assay: Fluorescence anisotropy of YC-1; type: binding
T6 sequence (O77105 279-404): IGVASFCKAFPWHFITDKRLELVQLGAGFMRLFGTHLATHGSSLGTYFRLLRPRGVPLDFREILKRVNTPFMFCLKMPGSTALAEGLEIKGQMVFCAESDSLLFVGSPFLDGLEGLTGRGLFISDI

lysozyme = assay: Fluorescence anisotropy of YC-1; type: binding; details: 2 μM YC-1, 20 °C
Ms sGC β1 (1–380) = assay: Soret band shift on YC-1 addition; type: binding, Manduca sexta; details: CO-saturated protein
Bt sGC (full length) [8] = details: read-out: Kd^YC-1′, +CO; measured in the presence of GTP; cited from earlier work
sGC = details: cited from earlier work
β1 PAS domain = assay: Fluorescence anisotropy of YC-1; type: binding, Manduca sexta; details: 2 μM YC-1, 20 °C; likely non-specific

## Nc1nc(-c2nn(Cc3ccccc3F)c3ncccc23)ncc1C1CC1 [BAY 41–2272]
Aqueous solubility
  Solubility in aqueous buffer: poor solubility
[1]
  EC50: 0.3 µM
Ms sGC-NT21-CO
  Kd: 0.09 ± 0.02 µM
Ms sGC-NT13 [2]
  Kd^CO/Kd^CO′ cooperativity factor: 212 ± 23
Ms sGC-NT13-CO
  Kd: 0.08 ± 0.01 µM
Ms sGC-NT13 [3]; Kd^BAY, −NO/CO, estimated assuming linked equilibria: (Kd^CO/Kd^CO′) Kd^BAY′
  Kd: 17 ± 3 µM
Ms sGC-NT
  Effect of α1 H-NOX removal on stimulator binding (Ms sGC-NT21 vs Ms sGC-NT13): ~ 9 fold
Ms sGC-NT21 [4]
  Kd: 0.03 ± 0.01 µM
  Kint (CO) cooperativity factor: 58 ± 7
Ms sGC-NT21 [5]
  Kd^CO/Kd^CO′ cooperativity factor: 31 ± 5

## [C-]#[O+] [CO]
Bt sGC (full length) [6]; ref 51
  Kd: 127 µM
Bt sGC (full length) [6]; ref 76
  Kd: 97 µM
Hs sGC (full length)
  Kd: 260 µM
Ms sGC-NT13 [2]; read-out: Kd^CO, no stimulator, 1 μM protein
  Kd: 53 ± 4 µM
Bt sGC β1(1–359)
  Kd: 15 ± 4 µM
[7]
  Kd: 50 to 100 µM and 50 to 90 µM
Ms sGC-NT19
  Kd: 50 ± 3 µM
Ms sGC-NT2; ref 33
  Kd: 77 ± 7 µM
Ms sGC-NT2; ref 43
  Kd: 90 ± 9 µM
Ms sGC β1(1–380); absence of the alpha chain
  Kd: ~0.2 µM
Ms sGC β1(1–380); no stimulator, 10 cm cuvette, 0.1 μM protein
  Kd: ~0.2 µM and 0.2 µM
Ms sGC β1(1–380); vs heterodimeric Ms sGC
  Fold enhancement of CO binding on complete removal of the α1 chain: 265 fold
Ms sGC-NT21 [5]; read-out: Kd^CO, no stimulator, 10 cm cuvette, 0.1 μM protein
  Kd: 2.2 ± 0.2 µM
Ms sGC-NT21 [5]; removal of the α1 H-NOX domain
  Fold tighter CO binding than Ms sGC proteins containing the α1 H-NOX domain: 20–40 fold and 24 fold
Bt sGC β1(1–197)
  Fold less tight CO binding than Ms sGC β1(1–380): ~ 8 fold
Bt sGC β1(1–197); read-out: Kd^CO, no stimulator, 1 cm cuvette, 0.5 μM protein
  Kd: 1.6 ± 0.2 µM

## OCc1ccc(-c2nn(Cc3ccccc3)c3ccccc23)o1 [YC-1]
Ms sGC α1 PAS
  Kd: > 100 µM
Aqueous solubility
  Solubility in aqueous buffer: poor solubility
lysozyme
  Binding of YC-1 by fluorescence anisotropy: not for lysozyme
Ms sGC-NT21-CO
  Kd: 0.6 ± 0.1 µM
Ms sGC-NT13 [2]
  Kd^CO/Kd^CO′ cooperativity factor: 19 ± 3
Ms sGC β1 (1–380)
  Shift in Soret band maxima upon YC-1 binding: not observed
Ms sGC-NT13-CO
  Kd: 0.8 ± 0.1 µM
Bt sGC (full length) [8]
  Kd: ~8 µM
sGC; in the absence of NO
  Stimulation of sGC: two- to four-fold
sGC; synergistically with CO or NO
  Activation of sGC: several hundred fold
Ms sGC-NT13 [3]; from global fitting
  Kint (CO) cooperativity factor: 19 and 19 ± 2
Ms sGC-NT; Kd, CO complexes (presence of CO), over constructs, Ms sGC-NT13 and Ms sGC-NT21
  Kd: 0.6 to 1.1 µM and ~1 µM
Ms sGC-NT
  Effect of α1 H-NOX removal on stimulator binding (Ms sGC-NT21 vs Ms sGC-NT13): ~ 2 fold
β1 PAS domain
  Binding of YC-1 by fluorescence anisotropy: weak signal
Ms sGC β1(1–380); any of the constructs missing the α1 chain
  Kint, cooperativity in CO binding: ~ 1
Ms sGC-NT21 [4]
  Kint (CO) cooperativity factor: 14 and 13.8 ± 0.3
Ms sGC-NT21 [5]; 50 μM YC-1
  Tightening of the CO dissociation constant upon YC-1 binding: 10 fold
Ms sGC-NT21 [5]
  Kd^CO/Kd^CO′ cooperativity factor: 11 ± 1
